In ChEMBL document CHEMBL4431329, “Peripherally Selective Cannabinoid 1 Receptor (CB1R) Agonists for the Treatment of Neuropathic Pain” (J Med Chem, 2016):
The source made the active and inactive calls.

Experiments:
[1] = molecular target: T1, Cannabinoid receptor 1 (Homo sapiens, UniProt P21554); test: Displacement of [3H]-CP55940 from human CB1 receptor
How it was run: (§1)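 Radioligand displacement used [3H]-CP55940 as tracer in heterologous competition binding. Unlabeled reference ligands defined nonspecific binding. Ki was calculated by Cheng–Prusoff.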

[2] = Metabolic stability in Sprague-Dawley rat plasma assessed as compound remaining at 10 uM measured at 1 hr by LC/MS analysis; type: ADME, cell-free
How it was run: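 Compound (10 μM final, from 1 mM ethanol stock) was incubated in male Sprague–Dawley rat plasma at 37 °C. Aliquots taken at 0, 30 and 60 min were extracted with 3 volumes methanol and centrifuged. Supernatants were analysed by LC/MS.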

[3] = Metabolic stability in Sprague-Dawley rat liver S9 fraction assessed as compound remaining at 10 uM measured at 1 hr by LC/MS analysis; type: ADME, subcellular; settings: s9, 1 h
How it was run: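 Compound (10 μM final, from 1 mM ethanol stock) was incubated at 37 °C in male Sprague–Dawley rat liver S9 (1 mg protein/mL). The mix held an NADPH-regenerating system (1 mM NADP, 5 mM glucose 6-phosphate, 1 U/mL G6PDH) in 50 mM KPO4 pH 7.4 with 3 mM MgCl2, preincubated 5 min. Samples at 0–120 min were methanol-extracted and analysed by LC/MS.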

[4] = system: Rattus norvegicus; test: Antiallodynic activity in SNE-induced mechanical allodynia naive Sprague-Dawley rat model assessed as reversible […] in hindpaw ipsilateral withdrawal threshold at 0.3 mg/kg, ip preincubated for 3 hrs followed by SNE addition; type: functional, organism-based
How it was run: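 Male Sprague–Dawley rats received unilateral sciatic nerve entrapment. Testing began 8 days post-surgery at 3-day intervals, dosed ip in DMSO/Cremophor EL/saline. Hindpaw withdrawal threshold (g) was read with a digital von Frey meter, 4 readings per paw at 30 s spacing, averaged. Reads were taken 1 h before and 3, 6, 24 and 48 h after dosing; n = 8; blinded; one-way RM ANOVA.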

[5] = system: Rattus norvegicus; test: Analgesic activity in naive Sprague-Dawley rat assessed as increase in tail flick latency at 0.3 mg/kg, ip up to 48 hrs by tail-flick assay; type: functional, organism-based
How it was run: (§2)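 Naïve male Sprague–Dawley rats were dosed ip (DMSO/Cremophor EL/saline) or by gavage (DMSO in 20% condensed milk). Radiant heat was aimed 3 cm from the tail tip and latency timed by photocell. Baseline was set to ~5–7 s with a 25 s cutoff. Testing ran 1 h pre-dose and up to 48 h after. Peak effect was taken minus vehicle; n = 6–8; blinded.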

[6] = system: Rattus norvegicus; test: Analgesic activity in naive Sprague-Dawley rat assessed as tail flick latency at 0.1 to 10 mg/kg administered through oral gavage up to 48 hrs by tail-flick assay; type: functional, organism-based; how it was run: as §2
[7] = molecular target: T2, Cannabinoid receptor 2 (Homo sapiens, UniProt P34972); test: Displacement of [3H]-CP55940 from human CB2 receptor; how it was run: as §1
[8] = molecular target: T1, Cannabinoid receptor 1; test: Agonist activity at human CB1R expressed in CHO cells by Ca2+ flux assay; type: functional, cell-based
How it was run: (§3)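 CHO cells stably co-expressing human CB1 or CB2 with Gαq16 were seeded at 40000/well and grown 24 h at 37 °C. They were loaded 1 h at 37 °C with Fluo-4 AM (2 μM final) in HBSS/20 mM HEPES/1% BSA/probenecid. Agonist was added after ~17 s baseline, and fluorescence (ex 488/em 525) was read each 1 s for 60 s. Runs were done 3–6 times; mean ± SEM.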

[9] = molecular target: T2, Cannabinoid receptor 2; test: Agonist activity at human CB2R expressed in CHO cells by Ca2+ flux assay; type: functional, cell-based; how it was run: as §3
[10] = Toxicity in naive Sprague-Dawley rat assessed as motor incoordination at 0.1 to 10 mg/kg administered through oral gavage after 2 to 48 hrs by rotarod test; type: organism-based; settings: in vivo
How it was run: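 Rats were trained 72 h earlier (3 sessions, 24 h apart) to stay ≥180 s on an accelerating rotarod (4–40 rev over 5 min). Time on rod was recorded to a 3 min cutoff, 1 h pre-dose and 2, 6, 24 and 48 h after ip or oral gavage dosing. Values are peak effect minus vehicle; n = 6–8; blinded.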

[11] = Toxicity in naive Sprague-Dawley rat assessed as hypothermia at 0.1 to 10 mg/kg administered through oral gavage after 2 to 48 hrs by core temperature test; type: organism-based; settings: in vivo
How it was run: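 Naïve rats were acclimated to a restrainer (two 5-min sessions 20 min apart). Core temperature was taken before and 2, 6, 24 and 48 h after ip (DMSO/Cremophor EL/saline) or oral gavage (DMSO in 20% condensed milk) dosing. Dose-response points are mean peak effect minus vehicle; n = 6–8 rats; blinded.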

[12] = Toxicity in naive Sprague-Dawley rat assessed as immobility at 0.1 to 10 mg/kg administered through oral gavage after 2 to 48 hrs by catalepsy ring test; type: organism-based; settings: in vivo
How it was run: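 In the ring immobility test, forepaws were placed on a 12 cm horizontal ring with hindpaws just touching the bench. Time to move off was recorded, 100 s cutoff. Testing was pre-dose and 2, 6, 24 and 48 h after ip or oral gavage dosing. Values are peak effect minus vehicle; n = 6–8; blinded.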

T1 sequence (P21554 whole entry): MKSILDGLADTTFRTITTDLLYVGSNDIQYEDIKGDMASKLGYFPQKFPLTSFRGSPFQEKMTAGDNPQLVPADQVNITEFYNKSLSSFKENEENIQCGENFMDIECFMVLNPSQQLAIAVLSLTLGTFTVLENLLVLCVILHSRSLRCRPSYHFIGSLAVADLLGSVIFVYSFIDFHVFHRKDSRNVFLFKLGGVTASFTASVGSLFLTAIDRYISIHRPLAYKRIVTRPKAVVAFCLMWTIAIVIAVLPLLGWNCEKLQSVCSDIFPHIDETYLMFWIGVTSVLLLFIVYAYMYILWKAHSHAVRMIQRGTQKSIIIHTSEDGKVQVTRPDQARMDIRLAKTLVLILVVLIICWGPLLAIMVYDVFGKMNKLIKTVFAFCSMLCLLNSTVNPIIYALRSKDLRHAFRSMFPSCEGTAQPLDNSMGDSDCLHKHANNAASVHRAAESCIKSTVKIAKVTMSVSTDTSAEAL
T2 sequence (P34972 whole entry): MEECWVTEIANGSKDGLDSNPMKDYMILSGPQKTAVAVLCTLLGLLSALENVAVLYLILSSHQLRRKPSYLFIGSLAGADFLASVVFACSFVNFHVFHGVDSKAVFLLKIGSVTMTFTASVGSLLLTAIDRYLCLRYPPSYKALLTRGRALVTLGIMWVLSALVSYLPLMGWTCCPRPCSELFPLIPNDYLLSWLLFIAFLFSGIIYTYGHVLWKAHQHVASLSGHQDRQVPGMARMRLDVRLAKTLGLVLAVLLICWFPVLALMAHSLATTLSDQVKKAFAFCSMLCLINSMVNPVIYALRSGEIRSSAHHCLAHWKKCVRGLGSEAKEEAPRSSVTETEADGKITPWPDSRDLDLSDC

| Structure (SMILES) | Ki [1] | Stability [2] | Stability [3] | EC50 [8] | Emax [8] | also measured |
| --- | --- | --- | --- | --- | --- | --- |
| CCCCCn1cc(C(=O)c2ccc(C(=O)O)c3ccccc23)c2ccccc21 | > 10000 nM |  |  |  |  |  |
| COc1ccc(C(=O)c2c(C)n(CC[N+]3(C)CCOCC3)c3ccccc23)cc1 | > 10000 nM |  |  |  |  |  |
| C[N+]1(CCn2cc(C(=O)c3cccc4ccccc34)c3ccccc32)CCOCC1 | > 10000 nM |  |  |  |  |  |
| CCCCCCC1=C/C(=C\c2ccccc2)c2ccccc21 | 4410 nM |  |  |  |  |  |
| O=C(O)CCCCn1cc(C(=O)c2cccc3ccccc23)c2ccccc21 | > 10000 nM |  |  |  |  |  |
| C1=C(CCN2CCOCC2)c2ccccc2/C1=C/c1ccco1 | > 10000 nM |  |  |  |  |  |
| CCCCCn1cc(C(=O)c2cccc3ccccc23)c2cc(F)ccc21 |  | 99% | 13% |  |  |  |
| COc1ccc(/C=C2\C=C(CCN3CCOCC3)c3ccccc32)c2ccccc12 |  | 100% | 43% | 196 nM | 114% | Activity [4]: Active; Activity [5]: Active; Activity [6]: Active; Ki [7]: 4.07 nM; EC50 [9]: 194 nM; Emax [9]: 52%; Activity [10]: Non-Toxic; Activity [11]: Non-Toxic; Activity [12]: Non-Toxic |
| CCc1ccc(/C=C2\C=C(CCN3CCOCC3)c3ccccc32)c2ccccc12 |  |  |  | 141 nM | 121% | Activity [5]: Active; Activity [6]: Active; EC50 [9]: 163 nM; Emax [9]: 59%; Activity [10]: Non-Toxic; Activity [11]: Non-Toxic; Activity [12]: Non-Toxic |
| CCCCCn1cc(C(=O)c2cccc3ccccc23)c2cccc(F)c21 |  | 97% | 50% | 104 nM | 79% |  |
